Reference: paper PMC9464482 (EuroIntervention : journal of EuroPCR in collaboration with …, 2021)
Entries after “also recorded” stand apart in the source; their conditions may differ. Where two headings read alike, the source gives them in different places.

Experiments:
[1] = test system: platelet function; settings: ref Bentur et al (submitted), cited from earlier work
[2] = test system: platelet function; settings: cited from earlier work
[3] = test system: platelet aggregation; settings: cited from earlier work
[4] = Phase 1, healthy subjects and stable CAD patients on aspirin; cited from earlier work
[5] = format: in vivo, human
How it was run: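 STEMI patients in three cohorts received one weight-adjusted subcutaneous injection in the outer upper arm before pPCI, at 0.075, 0.090 or 0.110 mg/kg. Platelet counts were taken pre-dose and at 1, 24 and 72 h post dose. Other blood counts and kidney and liver function analytes were also monitored for tolerability.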

[6] = Safety and tolerability; format: in vivo, human
[7] = Whole blood pharmacokinetics of RUC-4 in STEMI patients; format: in vivo, human; settings: for maximum blood concentration (Cmax), mean±SD / tmax, median [min-max]: whole blood
[8] = test system: platelet function; assay: VerifyNow Base channel; format: in vivo, human; settings: for Base channel inhibition of platelet function, mean (min-max): 15 minutes post dose
How it was run: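 STEMI patients received a single subcutaneous dose in the upper arm before pPCI (0.075, 0.090 or 0.110 mg/kg cohorts). Citrated (3.2%) whole blood was drawn pre-dose and at 15–180 min, plus 240 min for cohorts 2–3. It was tested in the VerifyNow P2Y12 cartridge Base channel (20 μM iso-TRAP plus PAR-4 activator) as percent inhibition. Time to 50% return of platelet function was also derived.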

[9] = test system: platelet function; format: in vivo, human; settings: 15 minutes post dose
How it was run: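 Patients with STEMI were given one subcutaneous upper-arm injection before pPCI at 0.075, 0.090 or 0.110 mg/kg. Whole blood in 3.2% citrate was sampled pre-dose and at 15, 30, 45, 60, 90, 120 and 180 min, plus 240 min for cohorts 2–3. It was read on the VerifyNow P2Y12 iso-TRAP channel (3-4 μM iso-TRAP) as percent inhibition.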

[10] = test system: platelet function; settings: Phase 1, sc; cited from earlier work
[11] = even at peak levels of ticagrelor achieved in vivo, ref Bentur et al (submitted)

Compound: CC(=O)Oc1ccccc1C(=O)O [aspirin]
- effect on the iso-TRAP assay ([1]; Supplementary Appendix 2): not affected
- effect on the Base channel assay [2, 11]: not affected

Compound: CCCCOC(=O)N1CCN(C(=O)[C@H](CP(=O)(O)O)NC(=O)c2cc(N3CC[C@H](OC)C3)nc(-c3ccccc3)n2)CC1 [Selatogrel, selatogrel]
- effect on the VerifyNow P2Y12 assay ([3]; single sc dose prior to PCI, patients with MI): inhibited
- duration of effects ([3]; single sc dose): at least eight hours

Compound: CCCSc1nc(N[C@@H]2C[C@H]2c2ccc(F)c(F)c2)c2nnn([C@@H]3C[C@H](OCCO)[C@@H](O)[C@H]3O)c2n1 [ticagrelor]
- inhibition of the iso-TRAP assay ([1]; at peak levels of ticagrelor achieved in vivo): about 20%
- effect on the Base channel assay [2, 11]: not affected

Compound: CC(=O)Oc1cc2c(s1)CCN(C(C(=O)C1CC1)c1ccccc1F)C2 (centres unmarked) [prasugrel]
- effect on the Base channel assay ([2]; doses that cause near-complete inhibition of the P2Y12 assay): do not inhibit

Compound: NCC(=O)Nc1cncc(-c2nn3c(=O)cc(N4CCNCC4)nc3s2)c1 [RUC-4]
- dose up to which RUC-4 was well tolerated [4]: up to 0.075 mg/kg
- Haemoglobin (mean, SD) ([5]; 24 hours post dose, Cohort 1 (0.075 mg/kg), pre-dose 14.04 (0.95)): 13.82 (2.15) g/dL
- Platelet count (mean, SD) ([5]; 24 hours post dose, Cohort 1 (0.075 mg/kg), pre-dose 226.38 (44.59)): 211.13 (36.22) 109/L
- Haemoglobin (mean, SD) ([5]; 24 hours post dose, Cohort 2 (0.090 mg/kg), pre-dose 13.68 (1.17)): 13.93 (1.46) g/dL
- Platelet count (mean, SD) ([5]; 24 hours post dose, Cohort 2 (0.090 mg/kg), pre-dose 294.44 (74.60)): 273.00 (71.72) 109/L
- Haemoglobin (mean, SD) ([5]; 24 hours post dose, Cohort 3 (0.110 mg/kg), pre-dose 14.31 (1.31)): 13.29 (2.11) g/dL
- Platelet count (mean, SD) ([5]; 24 hours post dose, Cohort 3 (0.110 mg/kg), pre-dose 283.44 (60.85)): 238.13 (46.07) 109/L
- Haemoglobin (mean, SD) ([5]; 72 hours post dose /discharge, Cohort 1 (0.075 mg/kg), pre-dose 14.04 (0.95)): 14.10 (2.13) g/dL
- Platelet count (mean, SD) ([5]; 72 hours post dose /discharge, Cohort 1 (0.075 mg/kg), pre-dose 226.38 (44.59)): 214.88 (49.28) 109/L
- Haemoglobin (mean, SD) ([5]; 72 hours post dose /discharge, Cohort 2 (0.090 mg/kg), pre-dose 13.68 (1.17)): 13.96 (1.14) g/dL
- Platelet count (mean, SD) ([5]; 72 hours post dose /discharge, Cohort 2 (0.090 mg/kg), pre-dose 294.44 (74.60)): 281.67 (79.81) 109/L
- Haemoglobin (mean, SD) ([5]; 72 hours post dose /discharge, Cohort 3 (0.110 mg/kg), pre-dose 14.31 (1.31)): 13.75 (2.24) g/dL
- Platelet count (mean, SD) ([5]; 72 hours post dose /discharge, Cohort 3 (0.110 mg/kg), pre-dose 283.44 (60.85)): 229.00 (47.76) 109/L
- changes in blood counts, or in kidney or liver function analytes ([5]; all cohorts): no clinically meaningful changes
- thrombocytopaenia ([5]; first 72 hours post dose, all patients): No thrombocytopaenia; also recorded: None of the patients included in the study developed thrombocytopaenia; also recorded: did not produce thrombocytopaenia
- Number of patients with AEs with fatal outcome/death ([6]; 0.075 mg/kg sc): 0 (0%) n/N (%)
- Number of patients with AEs with fatal outcome/death ([6]; 0.090 mg/kg sc): 0 (0%) n/N (%)
- Number of patients with AEs with fatal outcome/death ([6]; 0.110 mg/kg sc): 0 (0%) n/N (%)
- AEs of special interest: Injection site bruising ([6]; Total, all doses): 11 (41%) n/N (%)
- AEs of special interest: Injection site reaction ([6]; Total, all doses): 1 (4%) n/N (%)
- AEs of special interest: Mild access-site bleeding ([6]; Total, all doses): 6 (22%) n/N (%)
- AEs of special interest: Severe access-site bleeding ([6]; Total, all doses): 2 n/N (%)
- Bleeding according to BARC classification: 1 ([6]; Total, all doses): 13 n/N (%)
- Number of patients with AEs with fatal outcome/death ([6]; Total, all doses): 0 (0%) n/N (%)
- most common AEs (injection site bruising, access-site haematoma or bruising) rated as grade 1 ([6]; safety cohort, all doses): 11/16
- bruising at the RUC-4 injection site ([6]; safety cohort, all doses, n=27): 41%
- vascular access-site haematoma or bruising ([6]; safety cohort, all doses, n=27): 30%
- time at which maximum whole blood concentrations were reached, mean ([7]; post dose, all cohorts): 20 min
- maximum blood concentration (Cmax), mean±SD ([7]; 0.075 mg/kg sc): 96.7 ± 26.0 ng/mL
- tmax, median [min-max] ([7]; 0.075 mg/kg sc): 15 [15-16] minutes
- maximum blood concentration (Cmax), mean±SD ([7]; 0.090 mg/kg sc): 152.4 ± 114.0 ng/mL
- tmax, median [min-max] ([7]; 0.090 mg/kg sc): 15 [14-45] minutes
- maximum blood concentration (Cmax), mean±SD ([7]; 0.110 mg/kg sc): 129.8 ± 23.3 ng/mL
- tmax, median [min-max] ([7]; 0.110 mg/kg sc): 15 [13-45] minutes
- Base channel inhibition of platelet function, mean (min-max) ([8]; 0.075 mg/kg sc): 86.0% (74.2%-97.7%)
- Base channel inhibition of platelet function, mean (min-max) ([8]; 0.090 mg/kg sc): 92.3% (86.8%-97.1%)
- Base channel inhibition of platelet function, mean (min-max) ([8]; 0.110 mg/kg sc): 93.0% (81.9%-98.6%)
- inhibition of the Base channel assay, on average ([8]; within 15 minutes, sc, all cohorts): more than 90%
- inhibition of platelet function, iso-TRAP assay, mean (min-max) ([9]; 0.075 mg/kg sc): 77.5% [65.7%-90.6%]
- patients with high-grade (≥77%) inhibition of the VerifyNow iso-TRAP assay ([9]; 0.075 mg/kg sc): 3/8
- inhibition of platelet function, iso-TRAP assay, mean (min-max) ([9]; 0.090 mg/kg sc): 87.5% [73.8%-93.1%]
- patients with high-grade (≥77%) inhibition of the VerifyNow iso-TRAP assay ([9]; 0.090 mg/kg sc): 7/8
- inhibition of platelet function, iso-TRAP assay, mean (min-max) ([9]; 0.110 mg/kg sc): 91.7% [76.4%-99.3%]
- patients with high-grade (≥77%) inhibition of the VerifyNow iso-TRAP assay ([9]; 0.110 mg/kg sc): 7/8
- return of platelet function [10]: within two hours
- time to high-grade inhibition of platelet function (LTA, 20 μM ADP) [10]: ≤ 15 min
